# Most compounds without a hit are left out; they make up all but 2% or so of the library.
# T cruzi repl = inhibitors of intracellular T. cruzi growth, primary screen, luminescence, NIH3T3 host cells | T. cruzi beta-gal in NIH3T3, 90 h | inhibition, % (test concentration not listed) | actives 1.4% (n = 300,000) | AID 1885, 2009;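 active = mean inhibition across valid replicates above about 55%, limit read from the data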;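 also: signal also drops with host cell toxicity which is not excluded here; 0% = plate median of DMSO wells and 100% = zero luminescence signal; higher percent means less beta-gal luminescence so fewer parasites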
#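 Read-out: Parasite load inhibition, % | Test system: Mouse NIH/3T3 fibroblasts infected with β-gal-expressing T. cruzi Tulahuen C4 | Amount: 5,000 cells/well | Medium: DMEM, 2% fetal bovine serum | Signal: GalScreen β-gal luminescence, detergent lysis, 60 min | Timing: 3 h attach, ≥90 h co-culture | Also added: Tulahuen C4 trypomastigotes, 5000/well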
# HIF activator = HIF pathway transcriptional activators, primary screen, cell-based, U2OS HRE-luciferase, luminescence; U2OS HRE-luciferase reporter; normalized: DMSO 0%, desferrioxamine 100%; actives 0.32% (n = 300,000); AID 1910, 2009; activation, % at 7.5 µM (by protocol);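 active = mean activation of at least 10% of the iron chelator positive control signal, with at least half of replicates also reaching 10%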
# ARNT-TACC3 inh = disruptors of ARNT/TACC3 protein interaction, primary screen, biochemical, AlphaScreen, single concentration | AID 623870, 2012 | AlphaScreen His-ARNT PAS-B/GST-TACC3 binding, luminescence; TACC3 fragment carries E629A point mutation | actives 0.66% (n = 390,000) | inhibition, % at 9.99 µM;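 active = mean inhibition of replicates at least 50% and at least half of replicates each reaching 50%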;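 also: 0% = complete ARNT plus TACC3 wells and 100% = ARNT alone without TACC3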
# AI-2 QS modul = Vibrio harveyi AI-2 quorum sensing modulators, primary screen, JMH597 strain, luminescence/OD600 ratio; activity change, % at 7.5 µM; Vibrio harveyi JMH597 AI-2 luminescence/OD600 ratio, 9 h; active compounds read low; strain lacks LuxN and CqsS sensors; 0 = neutral-control median; actives 0.4% (n = 300,000); in the data active = activity change below about -75%, passing the limit was not always enough;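 also: luminescence divided by OD600 gain over 9 h not by final OD600 alone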
# * hit, by the source's call; / = not tested or not shown; + = active, no number.
SMILES,T cruzi repl,HIF activator,ARNT-TACC3 inh,AI-2 QS modul
COc1cc([C@@H]2c3cc4c(cc3[C@@H](NC3CCN(Cc5ccccc5)CC3)[C@H]3COC(=O)[C@H]23)OCO4)cc(OC)c1O,24,15*,/,7
Fc1ccc(OCCCCCn2ccnc2)cc1,55*,0,0,-55
COc1cc(CNc2ccc(N3CCCC3)cc2)cc(Cl)c1OC,73*,-2,4,66
Cc1ccc(NC(=O)C2CCN(c3cnccn3)CC2)cc1C,64*,0,-2,25
O=C(O)c1nnsc1-c1csnn1,/,/,-4,/
Cc1ccc(O)c(NC(=O)c2ccc3c(c2)C(=O)N(Cc2cccnc2)C3=O)c1,-36,0,8,8
Cc1ccc(Cn2ccc(NC(=O)c3nn(C)cc3Cl)n2)cc1,8,2,-7,-60
CO[C@H]1CN(C)C(=O)c2cc(NC(=O)C3CC3)ccc2OC[C@@H](C)N(Cc2ccncc2)C[C@@H]1C,/,/,-10,/
c1ccc(CCc2nc(-c3ccccc3)no2)cc1,7,-39,-8,-94*
CC1CCC(C(C)C)C(OC(=O)COC(=O)c2ccc(=O)[nH]c2)C1 (stereo not given),-1,-44,-18,20
CCc1cccc2c(C(=O)COC(=O)c3ccc(O)cc3)c[nH]c12,56*,6,/,6
O=C(CSc1n[nH]c(-c2ccccn2)n1)Nc1ccccc1F,-16,0,54*,28
COc1ccccc1C(=O)Nc1nnc(-c2ccc(F)cc2)o1,5,0,-1,27
CC(C)Nc1nc(Cl)nc(NNC(=O)C(C)Oc2ccccc2)n1 (stereo not given),-11,-1,-1,-19
COc1ccc(CCNC(=S)NCc2ccc(Cl)c(Cl)c2)cc1OC,60*,0,-2,14
CNC[C@@H]1Oc2cc(-c3cccc(C(=O)N(C)C)c3)ccc2S(=O)(=O)N([C@@H](C)CO)C[C@H]1C,/,/,-4,/
C[C@H](CO)N1C[C@H](C)[C@H](CN(C)S(=O)(=O)c2ccc(F)cc2)Oc2ccc(NS(C)(=O)=O)cc2C1=O,/,/,-2,/
Cc1ccc(OCc2cc(C(=O)N(CCO)Cc3cccs3)no2)cc1C,8,3,14,-60
COc1ccc(CC2(CO)CCN(CC3=Cc4cc(Cl)ccc4OC3)CC2)cc1,66*,0,/,12
C[C@H]1CN([C@@H](C)CO)C(=O)c2cc(NS(=O)(=O)c3ccc(F)cc3)ccc2O[C@H]1CN(C)S(=O)(=O)c1ccc(Cl)cc1,/,/,5,/
COc1cc(CNCc2cccc3ccccc23)cc(OC)c1,6,-1,1,15
CCOC(=O)C1=C(C)NC(=O)NC1c1cn(-c2ccccc2)nc1-c1cccs1 (stereo not given),19,0,1,27
CCN1CCN(c2ccc(S(=O)(=O)N3CCOCC3)cc2NC(=O)CCOc2ccccc2)CC1,56*,0,24,19
O=C(CN1CCOCC1)N[C@H]1CC[C@@H](CCNC(=O)C2CCCCC2)O[C@@H]1CO,/,/,-5,/
Cc1ccc(NC2=C(N3CCOCC3)C(=O)c3ccccc3C2=O)cc1,-22,1,62*,22
SMILES,T cruzi repl,HIF activator,ARNT-TACC3 inh,AI-2 QS modul
COc1ccc(-c2ccc3c(c2)[C@@H]2[C@@H](CCN2S(=O)(=O)c2ccc(OC)cc2)[C@@H](CO)N3C)cc1,/,/,-4,/
Cc1ccc(NS(=O)(=O)c2ccc(Cl)c(C(=O)Nc3ccccc3-c3nc4ccccc4[nH]3)c2)cc1C,68*,0,-4,21
O=C(N/N=C/c1ccco1)C1CC1c1ccccc1 (stereo not given),-4,-1,-14,-86*
Cc1c(C(=O)NCc2ccccn2)sc2nc(-c3ccccc3)cn12,-28,2,1,15
CN(C)c1ccc(-c2n(C)c3ccccc3[n+]2C)cc1,73*,0,-2,6
C[C@@H]1CN([C@@H](C)CO)C(=O)Cc2cc(NC(=O)c3ccncc3)ccc2O[C@H]1CN(C)C,/,/,-9,/
N#Cc1ccc(CCc2ccccc2)[nH]c1=O,/,/,-1,/
O=C(C[C@H]1C[C@@H]2c3cc(NC(=O)CC4CC4)ccc3O[C@@H]2[C@@H](CO)O1)NCc1cccc(F)c1,/,/,+,/
CCOC(=O)Cc1csc(Nc2c(C)n(C)n(-c3ccccc3)c2=O)n1,-3,0,-2,2
C[C@H](CO)N1C[C@H](C)[C@H](CN(C)C)Oc2ncc(C#CC(C)(C)O)cc2C1=O,/,/,8,/
CC(C)(C)n1nnnc1C(c1cccs1)N(Cc1cccnc1)Cc1ccccc1Cl (stereo not given),71*,-1,3,37
CO[C@H]1CN(C)C(=O)c2ccc(NC(=O)c3ccccc3)cc2OC[C@@H](C)N(CC2CC2)C[C@H]1C,/,/,-4,/
O=C(CCN1CCCCC1)N[C@H]1CC[C@H](CCNS(=O)(=O)c2ccccc2)O[C@H]1CO,/,/,-7,/
O=c1cc(-c2c(F)c(F)c(F)c(F)c2F)oc2c(F)c(F)c(F)c(F)c12,61*,0,/,-78*
C[C@@H]1CCCCO[C@H](CN(C)CC2CCCCC2)[C@H](C)CN([C@H](C)CO)C(=O)c2cc(NC(=O)c3ccncc3)ccc2O1,/,/,3,/
Cc1ccc(Nc2cc(C)nn2-c2nc(C)cc(C)n2)cc1,37,0,-1,17
CC=Cc1ccc2n(c1=O)C[C@H]1[C@H](CO)[C@@H](C(=O)N3CCOCC3)N(CC3CC3)[C@@H]21 (mixture of isomers),/,/,7,/
CNC(=O)C1CC(=O)N(c2ccc(OCC(=O)N3CCCC3)cc2)C1 (stereo not given),-15,29*,/,24
O=C(Nc1nnc2n1CCS2)c1ccc(Br)o1,-17,0,46*,24
COc1ccc(S(=O)(=O)N(C)C[C@H]2OCCCC[C@H](C)Oc3ccc(NC(=O)c4ccncc4)cc3C(=O)N([C@@H](C)CO)C[C@@H]2C)cc1,/,/,0,/
O=C(Nc1cccc(Cl)c1)Nc1cccc(C(=O)O)c1,-8,12*,2,37
COc1cc(/C=C2/C(=O)N(c3ccc(C(=O)O)cc3)N=C2C)cc(OC)c1O,-1,-1,12*,16
COc1ccc(C(CCN)c2ccc3c(c2)OCO3)cc1 (stereo not given),60*,0,-5,8
CC1S/C(=N/N=C2CCCCC2)NC1=O (stereo not given),-9,0,9,39
CSc1ncc2c(n1)-c1cc(C)ccc1SC2,75*,0,5,-15
CCn1c(=O)c2cc(C(=O)N(C)c3ccccc3F)sc2c2ccccc21,69*,0,-2,35
CC1=C(C(N)=O)C(c2cccnc2)n2nc(-c3cccc(C)c3)nc2N1 (stereo not given),66*,-1,-4,10
C[C@H](CO)N1C[C@H](C)[C@H](CN(C)S(=O)(=O)c2ccc(F)cc2)OCCCC[C@H](C)Oc2ccc(NC(=O)Nc3ccccc3)cc2C1=O,/,/,-11,/

# Bioassay records from PubChem.
